The nature of data set [1]: Partition coefficient (logP). The class given is physicochemical. To be noted: octanol/water.
Data set [2] is described as follows: (§1) Cytotoxic activity of LDH(mu) release in HaCaT cells was measured after treatment with 2 uM of the compound. The class given is functional, Homo sapiens. Summed up: (§2)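 HaCaT cells treated with 2 µM compound. Membrane damage read as lactate dehydrogenase activity (mU) released into the culture medium. N = 3, SD < 10%.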
A short description of data set [3]: Induction of Keratinocyte Differentiation in cross-linked envelope assay at 10 uM expressed as difference of the amount of cross-linked protein as a measure of HaCaT keratinocyte differentiation. In kind it is functional, Homo sapiens. The method in brief:
(§3)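 HaCaT cultures were 144 h post-confluent; medium replaced, compound added from DMSO stocks diluted in DMEM (final DMSO 0.2%), controls DMSO or medium alone, 48 h. Cells were detached with trypsin/EDTA, lysed in SDS/β-ME, dot-blotted, TCA-heated, Coomassie-stained and scanned. Value is cross-linked protein minus vehicle, per mg protein (Bradford), mean ± SEM of 3 experiments.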

Data set [4] is described as follows: Induction of Keratinocyte Differentiation in cross-linked envelope assay at 1 uM expressed as difference of the amount of cross-linked protein as a measure of HaCaT keratinocyte differentiation. In kind it is functional, Homo sapiens. Summed up:
as §3

The nature of data set [5]: (§4) Induction of Keratinocyte Differentiation in cross-linked envelope assay at 5 uM expressed as difference of the amount of cross-linked protein as a measure of HaCaT keratinocyte differentiation. In kind it is functional, Homo sapiens. Summed up: as §3
The nature of data set [6]: Concentration required to inhibit 50% growth of HaCaT cells. The note with it: Homo sapiens. The class given is functional, cell-based. The method in brief:
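HaCaT keratinocytes treated for 48 h. Proliferation read by counting dispersed cells under phase-contrast microscope. Growth inhibition tested for significance against control, N = 3, P < 0.01.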

The nature of data set [7]: Inhibition of LTB4 biosynthesis in bovine polymorphonuclear leukocytes using nordihydroguaiaretic acid. In kind it is functional, cell-based, Bos taurus.
Another data set concerns HaCaT. Described as §4. The class given is cell-based. To be noted: Homo sapiens. Summed up: as §3
Data set [8] is described as follows: as §1. The class given is cell-based. The note with it: human. Summed up:
as §2

Data set [9] in a line: Deoxyribose degradation activity was measured as hydroxyl radical formation.
Data set [10] in a line: Cytotoxic activity of LDH(mu) release in HaCaT cells was measured after treatment of 2 uM. In kind it is functional, Homo sapiens. Summed up: as §2

A word on the logP: it is the decadic logarithm of the partition coefficient of the neutral form, usually between octanol and water. Read a high logP as higher lipophilicity. The IC50 is the midpoint of a concentration-inhibition curve. As for `Cc1ccc(CC(=O)C2c3cccc(O)c3C(=O)c3c(O)cccc32)cc1`, in data set [1], the logP stood at 4.54. The LDH in [2] worked out at 145 MU. For the same molecule, the Activity is reported as 5.1 ug (mg of protein)-1 in [3], 2.1 ug (mg of protein)-1 in data set [4] and 4.2 ug (mg of protein)-1 in data set [5]. Further, 0.7 µM corresponded to half-maximal inhibition in [6] (IC50).
For `CN(O)C(=O)Cc1ccc(CC(=O)C2c3cccc(O)c3C(=O)c3c(O)cccc32)cc1`, the values for the IC50 in [7] and in data set [6] were 0.05 µM and 0.7 µM, respectively. Moreover, in the data set on HaCaT, the Activity (ug (mg of protein)-1) turned out to be 5.5. The LDH in data set [8] came to 199 MU. The molecule also had a logP in data set [1] of 3.02. The Activity is 6.2 ug (mg of protein)-1 in data set [3], 2.8 ug (mg of protein)-1 in data set [4] and 0.51 in data set [9].
Take `COc1ccc(CC(=O)C2c3cccc(O)c3C(=O)c3c(O)cccc32)cc1`: the figures for the IC50 in [7] and in data set [6] were 0.5 µM and 1.1 µM, respectively. In addition, in [2], the LDH amounted to 143 MU. Moreover, the Activity was 5.8 ug (mg of protein)-1 in [3], 2.3 ug (mg of protein)-1 in data set [4] and 5.3 ug (mg of protein)-1 in data set [5].
In the case of `O=C1c2c(O)cccc2C(C(=O)Cc2c[nH]c3ccccc23)c2cccc(O)c21`, the values for the IC50 in data set [7] and in data set [6] were 9 µM and 0.8 µM, respectively. This molecule also came in with a log partition coefficient (logP) in data set [1] of 3.77. The LDH in [2] came out at 174 MU. Besides, the Activity was 6.2 ug (mg of protein)-1 in data set [3], 1.8 ug (mg of protein)-1 in [4], 4.9 ug (mg of protein)-1 in data set [5] and under 0.3 in [9].
As for `O=C1c2c(O)cccc2Cc2cccc(O)c21` [ANTHRALIN], the Activity in [3] is given as 5.8 ug (mg of protein)-1; in data set [4], 3.7 ug (mg of protein)-1; in data set [5], 4.9 ug (mg of protein)-1. The molecule further showed an LDH in data set [10] of 294 MU. Moreover, inhibition in data set [6] was half-maximal at 0.7 µM (IC50).
